Screening data from PubChem BioAssay.
Rows were chosen to be rich in hits. Some 1.3% of all compounds tested hit in one or more screens of this group.
PME-1 primary = PME-1 (human) inhibition; Q9Y570; recombinant PME-1, FP-Rh probe fluorescence polarization; inhibition, % at 5.9 µM; hit rate 0.53% among 320,000; AID 2130;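 active = inhibition above the campaign mean of all compounds plus 3 SD, cut at about 26% in these data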;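 note: competitive labeling of PME-1 active site by serine hydrolase directed probe; inhibitors block probe labeling so polarization falls and inhibition rises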
LYPLA1 inh = blocks human lysophospholipase 1, a PME1 counter-screen; O75608; recombinant LYPLA1, FP-Rh probe fluorescence polarization; inhibition, % at 5.9 µM; hit rate 0.16% among 320,000;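 active = inhibition above the mean of all tested compounds plus 3 SD, set per campaign, cut at about 14% in these data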;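 note: inhibitors block serine hydrolase probe labeling of LYPLA1 so polarization falls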
PAD4 inh = blocks human protein arginine deiminase 4 | inhibition, % at 6.36 µM | hit rate 0.41% among 330,000 | recombinant PAD4, RCA probe fluorescence polarization | Q9UM07 | AID 485272;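 active = percent inhibition above a cutoff equal to the mean of all tested compounds plus 3 SD, cut at about 15% in these data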
Target sequence (Q9UM07 whole entry, looked up): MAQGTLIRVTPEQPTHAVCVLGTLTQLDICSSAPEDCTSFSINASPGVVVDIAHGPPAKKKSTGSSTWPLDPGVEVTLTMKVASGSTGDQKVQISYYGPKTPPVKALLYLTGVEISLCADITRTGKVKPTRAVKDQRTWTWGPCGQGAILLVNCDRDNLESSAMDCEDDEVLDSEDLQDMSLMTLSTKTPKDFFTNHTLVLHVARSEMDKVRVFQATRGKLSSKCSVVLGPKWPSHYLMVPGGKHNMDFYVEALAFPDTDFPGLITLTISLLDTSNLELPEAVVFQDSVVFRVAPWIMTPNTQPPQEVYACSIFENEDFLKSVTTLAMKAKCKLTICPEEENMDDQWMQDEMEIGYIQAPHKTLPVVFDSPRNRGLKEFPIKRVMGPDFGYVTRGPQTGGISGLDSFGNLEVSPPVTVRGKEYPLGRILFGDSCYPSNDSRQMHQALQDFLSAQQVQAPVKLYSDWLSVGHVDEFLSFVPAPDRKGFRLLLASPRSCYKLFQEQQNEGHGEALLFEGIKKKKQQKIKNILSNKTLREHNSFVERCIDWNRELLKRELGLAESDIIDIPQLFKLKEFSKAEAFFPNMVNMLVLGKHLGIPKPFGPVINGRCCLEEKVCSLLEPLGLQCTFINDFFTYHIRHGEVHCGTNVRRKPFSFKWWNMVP
LYPLA2 inh = LYPLA2 (human) inhibition in PME1 counter-screen; O95372; inhibition, % at 5.9 µM; recombinant LYPLA2, FP-Rh probe fluorescence polarization; hit rate 0.38% among 320,000;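 active = inhibition above the screen-wide mean plus 3 SD, limit set per campaign, cut at about 26% in these data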
Fam108B inh = Fam108B inhibition, counter-screen for RBBP9 inhibitors; recombinant Fam108B, FP-Rh probe fluorescence polarization; inhibition, % at 9.51 µM; hit rate 0.33% among 300,000; AID 1947;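 active = inhibition above the screen mean inhibition plus 3 SD, computed separately per campaign, cut at about 18% in these data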;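 note: inhibitors lower polarization as less probe binds the enzyme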
RBBP9 inh = blocks human serine hydrolase RBBP9 | AID 1515 | recombinant RBBP9, FP-Rh probe fluorescence polarization | hit rate 0.2% among 220,000 | inhibition, % at 7.94 µM;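 active = inhibition above the campaign mean of all tested compounds plus 3 SD, cut at about 14% in these data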
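Test system – recombinant human RBBP9 · Input – RBBP9 2.5 µM in dispensing solution, pre-mixing · Medium – Tris buffer pH 8.0, NaCl, Pluronic · Schedule – preincubation 30 min plus labeling 45 min at 25 °C · Measured by – fluorescence polarization · Measure – % inhibition · Controls – DMSO and no-protein wells · Replicates – one well per compound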
LYPLA1 conf = LYPLA1 (human) inhibition, confirmation counter-screen | hit rate 69% among 480 | recombinant LYPLA1, FP-Rh probe fluorescence polarization | inhibition, % at 5.9 µM | shares compounds with LYPLA1 inh;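 active = mean inhibition across replicates above the hit cutoff set in the primary screen, cut at about 15% in these data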;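 note: loss of FP-Rh probe labeling of LYPLA1 seen as lower polarization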
LYPLA2 conf = LYPLA2 (human) inhibition, confirmation counter-screen | shares compounds with LYPLA2 inh | recombinant LYPLA2, FP-Rh probe fluorescence polarization | inhibition, % at 5.9 µM | hit rate 72% among 1,100;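 active = mean inhibition across replicates above the hit cutoff set in the primary screen, cut at about 26% in these data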;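 note: blocked labeling of the enzyme by serine hydrolase FP-Rh probe lowers polarization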
PAD4 FP conf = PAD4 (human) inhibition, confirmed. shares compounds with PAD4 inh. recombinant PAD4, RCA probe fluorescence polarization. inhibition, % at 6.36 µM. hit rate 28% among 1,200. AID 488796;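 active = mean inhibition across replicates above the hit cutoff set by the earlier primary screen, cut at about 15% in these data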;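 note: inhibitors block active-site labeling by the probe so polarization falls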
Each line names hits and unclear results; the compound was inactive in the other large screens (follow-up assays come after a bar, where shown).

CCN1C(=O)c2cccc3c(N)ccc(c23)C1=O	LYPLA1 inh 15, PAD4 inh 27 (no result: RBBP9 inh) | LYPLA1 conf inactive | PAD4 FP conf 26
COC(=O)c1ccc2c(c1)SC1=C(CCCC1=O)N2	PME-1 primary 29, LYPLA1 inh 28, PAD4 inh 43, LYPLA2 inh 27 | LYPLA1 conf 19 | LYPLA2 conf inactive | PAD4 FP conf 40
COc1ccc(-n2nc(C(=O)NCC(=O)N3CCCCC3)c3ccccc3c2=O)c(OC)c1	none (no result: RBBP9 inh)
O=C(O)CC1S/C(=N\N=C2\C(=O)Nc3ccccc32)N(c2ccc(O)cc2)C1=O (configuration not stated)	none (no result: RBBP9 inh)
COc1ccc(NC(=S)Nc2cccc([N+](=O)[O-])c2)cc1	none
N#Cc1c(NC(=O)CSc2ncn[nH]2)sc2c1CCCC2	none
CC(=O)N(Cc1cc(=O)[nH]c2ccccc12)c1cccc(C)c1	PAD4 inh 53 | PAD4 FP conf 44
O=S(=O)(NCC1CCCO1)c1ccc(S(=O)(=O)N(Cc2ccc(F)cc2)Cc2ccco2)cc1 (configuration not stated)	none
CCCCC1OC23CCCCC2C(C#N)(C#N)C1(C#N)C(=N)O3 (configuration not stated)	LYPLA1 inh 15, PAD4 inh 25 | LYPLA1 conf inactive | PAD4 FP conf 17
O=C(CSc1nnnn1C1CC1)N1CCN(c2ccccc2F)CC1	none (no result: Fam108B inh, RBBP9 inh)
CC(C)[N+]1=C2C=CC=CC=C2SC12C([N+](=O)[O-])=CC(=[N+]([O-])[O-])C=C2[N+](=O)[O-] (configuration not stated)	none
COc1cc(CN2CCC(C(=O)N3CCN(c4ccccc4F)CC3)CC2)cc(OC)c1O	none
Cn1c(=O)c2cc(NCc3ccccc3)nnc2n(C)c1=O	PME-1 primary 29, LYPLA1 inh 19, PAD4 inh 31 | LYPLA1 conf inactive | PAD4 FP conf inactive
CN(Cc1nc(-c2ccccn2)no1)S(=O)(=O)c1ccc(Br)cc1	LYPLA2 inh 37.2 | LYPLA2 conf 34.9
CN(C(=O)c1ccc(NC(=O)Cc2cccc([N+](=O)[O-])c2)cc1)C1CC1	LYPLA1 inh 42, PAD4 inh 35 (no result: Fam108B inh, RBBP9 inh) | LYPLA1 conf 35 | PAD4 FP conf inactive
C=CCn1c(SCC(=O)N2CCCC2=O)nc2sc(CC)cc2c1=O	PME-1 primary 37, LYPLA1 inh 21, PAD4 inh 33, LYPLA2 inh 38 (no result: Fam108B inh, RBBP9 inh) | LYPLA1 conf inactive | LYPLA2 conf inactive | PAD4 FP conf inactive
CC(C)CC(NC(=O)C(NC(=O)C1CCC(=O)N1C(=O)OCc1ccccc1)C(C)C)C(=O)N1CCCC1C(N)=O (configuration not stated)	none (no result: RBBP9 inh)
CCCNC(=O)c1ccc(N2CCC3(CC2)CC(c2ccccc2)=NO3)c(N)c1	none (no result: RBBP9 inh)
CCOC(=O)NC(=O)/C(C#N)=C\Nc1sccc1C(=O)OC	LYPLA1 inh 20, PAD4 inh 35, LYPLA2 inh 31 | LYPLA1 conf inactive | PAD4 FP conf inactive
Cc1ccc(NC(=O)CS(=O)CC(=O)Nc2ccccc2-c2ccc(C)o2)cc1 (configuration not stated)	PME-1 primary 35, LYPLA1 inh 33, PAD4 inh 17, LYPLA2 inh 41 (no result: RBBP9 inh) | LYPLA1 conf inactive | LYPLA2 conf inactive | PAD4 FP conf inactive
O=C(CCNC(=O)c1ccc(Br)cc1)NNC(=O)c1ccccc1	none (no result: PME-1 primary, LYPLA1 inh, LYPLA2 inh, Fam108B inh, RBBP9 inh)
COc1ncnc2sc(-c3ccccc3)cc12	none
CCNc1cc(O)ccc1C	PME-1 primary 31, LYPLA1 inh 31, PAD4 inh 122, LYPLA2 inh 40 (no result: Fam108B inh, RBBP9 inh) | LYPLA1 conf 15 | LYPLA2 conf inactive | PAD4 FP conf 53
Cc1ccc(SCC(=O)OCC(=O)N(CC(C)C)c2c(N)n(Cc3ccccc3)c(=O)[nH]c2=O)cc1C	none (no result: RBBP9 inh)
COc1ccc(CCC(=O)Nc2cccc(Cl)c2)cc1	none
Cn1c(=O)c2c(nc(NCc3ccccc3)n2C)n(C)c1=O	none
CCSc1cnn(-c2ccccc2)c(=O)c1SCC	none
Cn1nnc(NC(=S)NC(=O)c2cc(Cl)ccc2Cl)n1	none (no result: RBBP9 inh)
Cc1c(S(=O)(=O)c2ccccn2)c(N)n(Cc2ccccc2)c1C	none
NC(=O)c1cc([N+](=O)[O-])ccc1NCC1CCCCC1	LYPLA1 inh 25, LYPLA2 inh 43 (no result: RBBP9 inh) | LYPLA1 conf 31 | LYPLA2 conf 37
O=C(N1CCOCC1)n1nnc2ccccc21	LYPLA1 inh 91, LYPLA2 inh 47 | LYPLA1 conf 94 | LYPLA2 conf 51
CC(C)(C)c1ccc(Cn2nnc3c(=O)[nH]c(C4CCN(C(=O)Cc5cccs5)CC4)nc32)cc1	PAD4 inh 37, LYPLA2 inh 27 | LYPLA2 conf inactive | PAD4 FP conf inactive
CC(OC(=O)c1nc(Cl)ccc1Cl)C(=O)NC1CCCCC1C (configuration not stated)	LYPLA1 inh 16, PAD4 inh 25 (no result: Fam108B inh, RBBP9 inh) | LYPLA1 conf inactive | PAD4 FP conf inactive
Cc1ccc(C(=O)O)cc1NC(=S)NC(=O)Cc1ccccc1	none
COc1ccc(-n2nc(C(=O)NCC(=O)N3CCN(Cc4ccccc4)CC3)c3ccccc3c2=O)c(OC)c1	LYPLA1 inh 36, LYPLA2 inh 79 (no result: RBBP9 inh) | LYPLA1 conf 39 | LYPLA2 conf 81
CC(OC(=O)c1cccc(Cl)c1)C(=O)NC1CCCCC1C (configuration not stated)	none (no result: RBBP9 inh)
O=C(O)c1ccccc1C1=Nc2ccc(O)cc2Oc2cc(O)ccc21	LYPLA1 inh 19, PAD4 inh 26, LYPLA2 inh 27 | LYPLA1 conf 16 | LYPLA2 conf inactive | PAD4 FP conf 35
CCCCC1CC(CSC(=N)N)OC1=O (configuration not stated)	none
CCN(CC)c1ccc(S(=O)(=O)N2CCOCC2)cc1NC(=O)Nc1ccccc1	none (no result: PME-1 primary, LYPLA1 inh, LYPLA2 inh, Fam108B inh, RBBP9 inh)
COCCn1c(C)c(C)c(S(=O)(=O)c2ccccc2)c1N	LYPLA1 inh 16, PAD4 inh 28 (no result: RBBP9 inh) | LYPLA1 conf inactive | PAD4 FP conf inactive
O=C(COc1ccccc1-c1ccccc1)NNC(=O)NC1CCCCC1	none
C=CC[C@H](CC(=O)NCCO)C(=O)N[C@@H](COC(=O)[C@H](CC=C)CC(=O)OC(C)(C)C)Cc1c[nH]c2ccccc12	none (no result: PME-1 primary, LYPLA1 inh, LYPLA2 inh, Fam108B inh, RBBP9 inh)
NC(=O)c1ccc(NS(=O)(=O)c2ccc(Br)s2)cc1	none (no result: Fam108B inh, RBBP9 inh)
CCCOC(=O)c1ccc(Oc2coc3c(CN(CC)CC)c(O)ccc3c2=O)cc1	LYPLA1 inh 30, LYPLA2 inh 34 | LYPLA1 conf 32 | LYPLA2 conf 28
O=C(Nc1ccccc1)Nc1cccc(Cl)c1Cl	none
Cc1nc2ccccc2c(=O)n1/N=C/c1c(O)ccc2ccccc12	none
